# Assay results published in PMC8063330 (Oncology Letters, 2021).
# What was measured:
# c-myc in SNU-638 cells = assay: c-myc level by western blotting in SNU-638; assay type: cell-based; conditions: 24 h
# Summary of the method: (§1)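 Cells grown in RPMI-1640 with 10% FBS and exposed to test compound. Lysates run on SDS-PAGE and immunoblotted for c-Myc with tubulin as loading reference. HRP secondaries, ECL detection.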
# c-myc in MKN-45 cells = assay: c-myc level by western blotting in MKN-45; assay type: cell-based; conditions: 24 h
# Summary of the method: as §1
smiles,measurement,setting,value
CCNC(=O)C[C@@H]1N=C(c2ccc(Cl)cc2)c2cc(OC)ccc2-n2c(C)nnc21 [I-BET-762],c-myc level,c-myc in SNU-638 cells,downregulated the c-myc level
same,c-myc level,c-myc in MKN-45 cells,did not downregulate the c-myc level
